Biological target: T1, N-arachidonyl glycine receptor (Homo sapiens, UniProt Q14330)
T1 sequence (Q14330 whole entry): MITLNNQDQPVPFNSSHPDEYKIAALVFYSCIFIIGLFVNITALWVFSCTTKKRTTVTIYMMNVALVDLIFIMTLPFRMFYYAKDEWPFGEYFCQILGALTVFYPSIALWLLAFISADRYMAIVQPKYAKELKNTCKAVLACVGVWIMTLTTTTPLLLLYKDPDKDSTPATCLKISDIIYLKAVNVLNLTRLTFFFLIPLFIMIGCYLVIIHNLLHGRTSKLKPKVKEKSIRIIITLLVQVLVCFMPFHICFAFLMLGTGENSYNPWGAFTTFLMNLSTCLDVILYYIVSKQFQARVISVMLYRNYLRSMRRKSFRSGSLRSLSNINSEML
Assay: […] at Prolink1-tagged human GPR18 receptor expressed in CHO cells assessed as […] by measuring 2-(3-(6-(4-chlorophenoxy)hexyloxy)benzylidene)-6,7-dihydro-2H-imidazo[2,1-b][1,3]thiazin-3(5H)-one IC50 at 1 uM after 90 mins by beta-galactosidase based topcount luminescence analysis
In short: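 Human GPR18 stably expressed in CHO cells, β-arrestin enzyme complementation. Antagonist concentration-inhibition curves run against a fixed 1 μM agonist stimulus. IC50 and maximal inhibition derived from curves; means of three independent experiments, each in duplicate.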

IC50: 944 nM
Compound: Cn1c(=O)c2c(nc3n2CCCN3CCc2c[nH]c3ccccc23)n(C)c1=O [9-(2-(1H-indol-3-yl)ethyl)-1,3-dimethyl-6,7,8,9-tetrahydropyrimido[1,2-a]purine-2,4(1H,3H)-dione]
